The source of these data is ChEMBL document CHEMBL4325822, “Discovery of a tetrazolyl β-carboline with in vitro and in vivo osteoprotective activity under estrogen-deficient conditions” (Medchemcomm, 2018).

Each structure is given as a SMILES string. Activity calls are given as the source filed them. The rule behind the calls is not given here.

A short description of series [1]: Induction of osteoblast differentiation in Sprague-Dawley rat calvarial osteoblasts assessed as alkaline phosphatase activity after 48 hrs using PNPP as substrate by spectrophotometric method. In kind it is functional, cell-based. The procedure, abridged: (§1)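 Calvarial osteoblasts at 2 × 10³ cells/well. Treated 48 h with varied concentrations in differentiation medium (5% charcoal-treated FBS, 10 mM β-glycerophosphate, 50 µg·mL⁻¹ ascorbic acid). Total ALP read with PNPP substrate at 405 nm. Cell-free wells check for compound interference with substrate or absorbance.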

The test system of series [2] is Calvarial osteoblast. Description: Induction of osteoblast differentiation in Sprague-Dawley rat calvarial osteoblasts assessed as alkaline phosphatase activity at 0.000001 to 1 uM after 48 hrs using PNPP as substrate by spectrophotometric method relative to control. In kind it is functional, cell-based. The procedure, abridged:
as §1

The test system of series [3] is Calvarial osteoblast. Briefly: Induction of osteoblast differentiation in Sprague-Dawley rat calvarial osteoblasts assessed as alkaline phosphatase activity at 10 nM after 48 hrs using PNPP as substrate by spectrophotometric method relative to control. Format: functional. The procedure, abridged:
as §1

Series [4] deals with Calvarial osteoblast. Description: Increase in Runx2 protein expression in Sprague-Dawley rat calvarial osteoblasts at 100 pM after 48 hrs by Western blot analysis. In kind it is functional, cell-based. The procedure, abridged:
(§2)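 Rat calvarial osteoblasts (pooled 1–2-day pups, collagenase/dispase digests) at 60–70% confluence treated 48 h. Whole-cell lysates immunoblotted with primary antibody overnight at 4 °C, then HRP secondary, with ECL detection. Densitometry gives fold change normalized to β-actin versus untreated cells. Mean ± SEM of three independent experiments.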
A general note: In western blotting, separated proteins are transferred to a membrane and probed.

Series [5] is described as follows: Increase in BMP2 mRNA expression in Sprague-Dawley rat calvarial osteoblasts at 100 pM by RT-PCR method relative to control. In kind it is functional, Calvarial osteoblast. The procedure, abridged: (§3)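 Primary calvarial osteoblasts were lysed in TRIzol after treatment, and total RNA was extracted. Transcripts were quantified by real-time PCR using the comparative CT (ΔΔCT) method.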

A short description of series [6]: Increase in Runx2 mRNA expression in Sprague-Dawley rat calvarial osteoblasts at 100 pM by RT-PCR method relative to control. Format: functional, Calvarial osteoblast.
The subject of series [7] is Calvarial osteoblast. Description: Increase in OCN protein expression in Sprague-Dawley rat calvarial osteoblasts at 100 pM after 48 hrs by Western blot analysis. In kind it is functional, cell-based. The procedure, abridged:
as §2

For series [8], the system named is Calvarial osteoblast. Briefly: Osteogenic activity in Sprague-Dawley rat calvarial osteoblasts assessed as mineralized nodule formation at 100 pM after 21 days by alizarin red-S staining based light microscopic method. In kind it is functional, cell-based. The procedure, abridged: (§4)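 Osteoblasts at 10,000–15,000 cells/cm² in duplicate plates, 21 days in differentiation medium, medium changed every 48 h. Cells fixed in 4% PFA, stained with alizarin red-S (40 mM, pH 4.5, 30 min) and photographed. Stain extracted with 10% acetic acid, pH brought to 4.5 with ammonium hydroxide, read at 405 nm, normalized to cell number.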

Series [9] concerns Calvarial osteoblast. Briefly: Increase in BMP2 protein expression in Sprague-Dawley rat calvarial osteoblasts at 100 pM after 48 hrs by Western blot analysis. Format: functional, cell-based. The method, boiled down: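 Rat calvarial osteoblasts at 60-70% confluence were treated 48 h. Whole-cell lysates were blotted, blocked in 5% milk, and probed with primary antibody overnight at 4 °C, then with HRP secondary and ECL detection. Densitometry was normalized to β-actin; fold change versus untreated cells, three independent experiments, mean ± SEM.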

The subject of series [10] is Calvarial osteoblast. Briefly: Cytotoxicity against Sprague-Dawley rat calvarial osteoblasts assessed as reduction in cell viability at 0.000001 to 1 uM after 48 hrs by MTT assay. In kind it is cell-based. The method, boiled down:
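Osteoblasts came from pooled calvaria of 1-2-day-old Sprague-Dawley pups, isolated by sequential dispase/collagenase digestion. Cells were exposed to compound at 1 pM to 1 µM for 48 h, and viability was measured by MTT.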

Series [11] is described as follows: Induction of osteoblast differentiation in Sprague-Dawley rat calvarial osteoblasts assessed as alkaline phosphatase activity at 100 pM after 48 hrs using PNPP as substrate by spectrophotometric method relative to control. Format: functional. The method, boiled down:
as §1

A short description of series [12]: Increase in OCN mRNA expression in Sprague-Dawley rat calvarial osteoblasts at 100 pM by RT-PCR method relative to control. Format: functional, Calvarial osteoblast. The method, boiled down: as §3
For series [13], the system named is Calvarial osteoblast. Description: Osteogenic activity in Sprague-Dawley rat calvarial osteoblasts assessed as mineralized nodule formation at 100 pM after 21 days by alizarin red-S staining based colorimetric method. Format: functional. The procedure, abridged: as §4
[14] abbreviates: Rattus norvegicus, Sprague-Dawley, Calvarial osteoblast, 48 h, read-out: EC50.

Take `CCOC(=O)c1cc2c([nH]c3ccccc32)c(C(c2nnnn2C(C)(C)C)N2CCOCC2)n1` (stereo not drawn): the EC50 entry in series [1] (calvarial osteoblast) is on record as “Not Active”. Also, the Emax entry in the series with Calvarial osteoblast [2] is “inactive”.
Regarding `CCN1CCN(C(c2nc(C(=O)OC)cc3c2[nH]c2ccccc23)c2nnnn2C(C)(C)C)CC1` (stereo not drawn), the EC50 result in [1] (calvarial osteoblast) was “Not Active”. The Emax entry in the series on Calvarial osteoblast [3] is “inactive”.
Consider `COC(=O)c1cc2c([nH]c3ccccc32)c(C(c2nnnn2C(C)(C)C)N2CCN(c3ncccn3)CC2)n1` (stereo not drawn), for which the outcome in the series on Calvarial osteoblast [4], in the series with Calvarial osteoblast [7], with Calvarial osteoblast [8] and with Calvarial osteoblast [9] was Active. Besides, the “fold change (FC)” value in series [5], in series [6] and in [12] was 1.8 - 4.6 each time. The EC50 in series [1] (setting [14]) is 3270 nM. Moreover, the Activity result in the series with Calvarial osteoblast [10] is “Non-Toxic”; with Calvarial osteoblast [13], 48%. Moreover, the Emax at 0.0001 µM in [11] is 80%.
For `CCOC(=O)c1cc2c([nH]c3ccccc32)c(C(c2nnnn2C(C)(C)C)N2CCN(C(=O)c3ccco3)CC2)n1` (stereo not drawn), the EC50 entry in [1] (calvarial osteoblast) is “Not Active”. Besides, the Emax result with Calvarial osteoblast [2] is “inactive”.
In the same order, the values of `COC(=O)CNC(c1nc(C(=O)OC)cc2c1[nH]c1ccccc12)c1nnnn1C(C)(C)C` (stereo not drawn) are “Not Active” and “inactive”.
Turning to `CCOC(=O)c1cc2c([nH]c3ccccc32)c(C(NC(C)(C)C)c2nnnn2C(C)(C)C)n1` (stereo not drawn), the EC50 entry in series [1] (calvarial osteoblast) is reported as “Not Active”. The Emax entry in the series with Calvarial osteoblast [2] is “inactive”.
As to `COC(=O)c1cc2c([nH]c3ccccc32)c(C(NCc2ccc(C)cc2)c2nnnn2C(C)(C)C)n1` (stereo not drawn), the concentration for a half-maximal effect (EC50) entry in series [1] (calvarial osteoblast) is recorded as “Not Active”. The Emax result with Calvarial osteoblast [2] was “inactive”.
In the same order, the values of `COC(=O)c1cc2c([nH]c3ccccc32)c(C(NCc2ccc(Cl)c(Cl)c2)c2nnnn2C(C)(C)C)n1` (stereo not drawn) are “Not Active” and “inactive”.
In the case of `CCOC(=O)c1cc2c([nH]c3ccccc32)c(C(c2nnnn2C(C)(C)C)N2CCN(Cc3ccc4c(c3)OCO4)CC2)n1` (stereo not drawn), in [1] (calvarial osteoblast), the EC50 entry is “Not Active”. Further, the Emax entry in the series on Calvarial osteoblast [2] was “inactive”.
In the same order, the values of `CCOC(=O)c1cc2c([nH]c3ccccc32)c(C(c2nnnn2C(C)(C)C)N2CCN(c3ccc(F)cc3)CC2)n1` (stereo not drawn) are “Not Active” and “inactive”.
As to `CCOC(=O)c1cc2c([nH]c3ccccc32)c(C=O)n1`, the outcome in the series on Calvarial osteoblast [4], in the series with Calvarial osteoblast [7] and with Calvarial osteoblast [9] was Active. Besides, the “fold change (FC)” value in series [5], in series [6] and in [12] was 1.8 - 4.6 throughout. Besides, in series [1] (setting [14]), the EC50 is 613 nM. Further, the Activity entry in the series on Calvarial osteoblast [10] is on record as “Non-Toxic”; in the series with Calvarial osteoblast [13] it was 20%. For the same molecule, the Emax at 0.0001 µM in series [11] turned out to be 65%.
For the molecule `COC(=O)c1cc2c([nH]c3ccccc32)c(C(NC(C)(C)C)c2nnnn2C(C)(C)C)n1` (stereo not drawn), the EC50 result in [1] (calvarial osteoblast) is recorded as “Not Active”. Moreover, in the series on Calvarial osteoblast [2], the Emax entry is “inactive”.
For `COC(=O)c1cc2c([nH]c3ccccc32)c(C(NCc2ccccc2)c2nnnn2C(C)(C)C)n1` (stereo not drawn), the EC50 in series [1] (setting [14]) stood at 468 nM. In addition, the Emax at 0.0001 µM in [11] turned out to be 29%.

The term EC50 denotes the concentration at which the effect is half-maximal. As a reminder, the Emax is the greatest response seen or fitted, relative to the assay's reference.
